Potentiation (% of control) data for 2 molecules are collected here from PubChem BioAssay AID1267 (The Scripps Research Institute Molecular Screening Center, 2008).

About 770 (64%) of roughly 1,200 compounds were called active. So high a share suggests a set chosen from earlier hits. These entries were drawn from the full list. Unmarked numbers belong to inactive results.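 The calls were made as follows: active = percent activation of the STAT3 luciferase reporter above a set limit taken from the earlier primary screen (cut at about 130% in these data); inactive = the rest.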

This experiment can be described thus: enhancers of IL-6 STAT3 signaling – U3A cells, luciferase, luminescence, confirmation (AID 1267).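 Also: 0% = background signal of medium plus substrate and 100% = median of IL-6 with DMSO wells.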 The note with it: U3A STAT3-luciferase reporter, IL-6 potentiation, at 5.7 µM, hits give high values. The procedure, abridged: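 Material: U3A STAT3::luc reporter cells; probe or stimulus: IL-6 stimulus at 33 ng/mL final; schedule: compound 1 h and IL-6 6 h, 37 °C; signal: luciferase reporter luminescence; evaluation: % potentiation versus median IL-6 plus DMSO wells, background-subtracted; controls: IL-6 + DMSO high control, media-only background; repeats: three replicates per compound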
On the technique in general: A reporter such as luciferase makes a cellular process visible.
In the case of `CCC/C(=N\O)c1c[nH]c2ccccc12`, the potentiation (% of control) is 143% (active).

For the molecule `COc1cc(-n2c(=S)[nH]c3ccc(C)cc3c2=O)c(Cl)cc1Cl`, the potentiation (% of control) was 129%.
